Activity calls are given as the source filed them. No rule for the calls is given here.
Biological target: Metabotropic glutamate receptor 6 (Homo sapiens) (UniProt O15303)
Experiment: glutamate potency shift at mGlu6 – cell-based, HEK293A, Galpha15, calcium mobilization, selectivity assay for mGlu5 silent allosteric modulator project (AID 652205)
Conditions: HEK293A hmGlu6+Galpha15, Fluo4 calcium mobilization, glutamate CRC; at 10 µM
Outline: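 System: HEK293 cells co-expressing human mGlu6 receptor and Galpha15. Medium: HBSS with 2.5 mM probenecid and 20 mM HEPES, pH 7.4. Incubation: Fluo-4 AM dye loading 60 min at 37 °C, compound at 20 s. Technique: Fluo-4 calcium mobilization fluorescence.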

Sequence of Metabotropic glutamate receptor 6 (Homo sapiens) (O15303 whole entry, looked up): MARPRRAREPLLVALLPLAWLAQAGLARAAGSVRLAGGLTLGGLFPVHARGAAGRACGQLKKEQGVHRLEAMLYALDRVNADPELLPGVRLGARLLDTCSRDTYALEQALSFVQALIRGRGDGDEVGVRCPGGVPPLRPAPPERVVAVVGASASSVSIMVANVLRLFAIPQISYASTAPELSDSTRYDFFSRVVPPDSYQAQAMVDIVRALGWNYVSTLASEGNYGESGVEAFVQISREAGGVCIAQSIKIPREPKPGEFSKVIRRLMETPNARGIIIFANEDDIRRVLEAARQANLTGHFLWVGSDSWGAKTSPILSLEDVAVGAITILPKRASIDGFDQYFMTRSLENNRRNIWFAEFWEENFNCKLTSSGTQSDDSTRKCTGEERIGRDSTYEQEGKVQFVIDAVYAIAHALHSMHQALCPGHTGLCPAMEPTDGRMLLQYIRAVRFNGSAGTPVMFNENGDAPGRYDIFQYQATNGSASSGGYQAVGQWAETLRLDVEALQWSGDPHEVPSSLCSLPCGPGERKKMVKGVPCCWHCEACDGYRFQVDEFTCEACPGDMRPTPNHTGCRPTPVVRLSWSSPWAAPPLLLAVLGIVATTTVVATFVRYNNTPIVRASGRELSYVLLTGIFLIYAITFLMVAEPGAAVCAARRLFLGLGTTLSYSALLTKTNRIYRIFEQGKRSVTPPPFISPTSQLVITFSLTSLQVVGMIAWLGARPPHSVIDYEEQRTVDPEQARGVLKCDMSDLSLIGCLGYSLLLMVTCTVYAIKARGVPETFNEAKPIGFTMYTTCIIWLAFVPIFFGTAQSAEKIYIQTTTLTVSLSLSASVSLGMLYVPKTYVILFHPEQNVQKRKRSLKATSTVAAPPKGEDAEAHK

- glutamate EC50 fold shift: 0.859 (inactive)
Structure (SMILES): O=C(c1ccc(C#Cc2cccc(F)c2)cn1)N1CC2CC2C1 (stereo unspecified)
